Test results: ChEMBL document CHEMBL4715734, “Discovery of the Potent and Selective M1 PAM-Agonist N-[(3R,4S)-3-Hydroxytetrahydro-2H-pyran-4-yl]-5-methyl-4-[4-(1,3-thiazol-4-yl)benzyl]pyridine-2-carboxamide (PF-06767832): Evaluation of Efficacy and Cholinergic Side Effects” (J Med Chem, 2016)
The source made the active and inactive calls. No cut-off for these calls is given here.

Key:
[1] = Partial agonist activity at muscarinic M2/M3 receptor in Hartley guinea pig ileum assessed as stimulation of contraction; type: tissue-based; details: Cavia porcellus
In short: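 Agonist mode used a guinea pig ileum tissue bath with the compound applied alone. Concentration–response curves were run with or without the non-selective muscarinic antagonist atropine. Contraction was expressed relative to the maximal carbachol response.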

[2] = molecular target: Dual 3',5'-cyclic-AMP and -GMP phosphodiesterase 11A (Homo sapiens, UniProt Q9HCR9); assay: Inhibition of PDE11A4 (unknown origin)
[3] = Fraction unbound in C57BL/6 mouse plasma; type: ADME, cell-free
[4] = fAUC (0 to 24 hrs) in rat at 3 mg/kg, po administered for 14 days; type: ADME, organism-based; details: in vivo, 336 h, time 14 day
In short: (§1)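 2-week repeat oral dosing in rats, 0.5% methylcellulose formulation; N=4/sex/dose; doses 3, 10, 30 (males)/15 (females) mg/kg; unbound exposures reported per dose and sex.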

[5] = Oral bioavailability in rat at 0.5 mg/kg; type: ADME, organism-based; details: in vivo
[6] = Unbound plasma concentration in scopolamine-induced Wistar rat model at 1 mg/kg, po measured after 1 hr; type: ADME, organism-based; details: in vivo
In short: (§2)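 Plasma sampled 1 h after oral dosing in satellite animals (N=2/dose) given the same dosing solution as the water-maze study (suspension in 0.5% methylcellulose in water); unbound concentration reported as the group average.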

Rattus norvegicus = assay: Reversal of scopolamine-induced spatial learning in Wistar rat model at 0.32 mg/kg, po administered 15 min before training followed by 30 mins later administration with scopolamine measured after 24 hrs by Morris water maze test
[7] = Unbound brain concentration in scopolamine-induced Wistar rat model at 0.1 mg/kg, po measured after 1 hr; type: ADME, organism-based; details: in vivo
[8] = Toxicity in male Beagle dog assessed as decrease in QTc interval at 3 mg/kg, po administered as single dose observed upto 9 hrs post last dose by telemetry; type: organism-based, Canis lupus familiaris; details: in vivo
In short: (§3)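 Crossover telemetry study in dogs at three oral doses (0.3, 1 and 3 mg/kg), N=4. Endpoints were blood pressure, maximum systolic left ventricular pressure, LV +dP/dt max, activity, heart rate, and RR, QT and QTc intervals, followed up to 9 h post dose.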

[9] = fAUC (0 to 24 hrs) in dog at 3 mg/kg, po using spray-dried dispersion formulation; type: ADME, organism-based, Canis lupus familiaris; details: in vivo
[10] = Permeability of compound in MDCKII-LE cells; type: ADME, cell-based, Canis lupus familiaris; details: dog, MDCK; read-out: permeability
[11] = fAUC (0 to 24 hrs) in rat at 30 mg/kg, po administered for 14 days; type: ADME, organism-based; details: in vivo, 336 h, time 14 day; in short: as §1
[12] = Unbound brain concentration in scopolamine-induced Wistar rat model at 1 mg/kg, po measured after 1 hr; type: ADME, organism-based; details: in vivo
[13] = Unbound plasma concentration in scopolamine-induced Wistar rat model at 0.32 mg/kg, po measured after 1 hr; type: ADME, organism-based; details: in vivo; in short: as §2
[14] = molecular target: T1, Muscarinic acetylcholine receptor M3 (Homo sapiens, UniProt P20309); assay: Positive allosteric modulation of muscarinic M3 receptor (unknown origin) assessed as increase in ACh-induced displacement of [3H]-NMS from M2 receptor
In short: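 Cell lines expressing M2 or M3 were used for [3H]NMS binding. Inhibition of binding by ACh was measured in the presence of fixed compound concentrations of 10, 3, 1, 0.3, 0.1 and 0 µM.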

[15] = Ratio of fAUC in brain to plasma of scopolamine-induced Wistar rat model at 0.1 mg/kg, po measured after 1 hr; type: ADME, organism-based; details: brain and plasma, read-out: Ratio AUC
[16] = molecular target: T2, Muscarinic acetylcholine receptor M1 (Homo sapiens) (UniProt P11229); assay: Binding affinity to human muscarinic M1 receptor stably expressed in CHO cells assessed as increase in intracellular calcium level measured after 10 mins by Fluo-8AM dye based FLIPR TETRA method; type: cell-based; details: filed as positive allosteric modulator
T2 sequence (whole entry): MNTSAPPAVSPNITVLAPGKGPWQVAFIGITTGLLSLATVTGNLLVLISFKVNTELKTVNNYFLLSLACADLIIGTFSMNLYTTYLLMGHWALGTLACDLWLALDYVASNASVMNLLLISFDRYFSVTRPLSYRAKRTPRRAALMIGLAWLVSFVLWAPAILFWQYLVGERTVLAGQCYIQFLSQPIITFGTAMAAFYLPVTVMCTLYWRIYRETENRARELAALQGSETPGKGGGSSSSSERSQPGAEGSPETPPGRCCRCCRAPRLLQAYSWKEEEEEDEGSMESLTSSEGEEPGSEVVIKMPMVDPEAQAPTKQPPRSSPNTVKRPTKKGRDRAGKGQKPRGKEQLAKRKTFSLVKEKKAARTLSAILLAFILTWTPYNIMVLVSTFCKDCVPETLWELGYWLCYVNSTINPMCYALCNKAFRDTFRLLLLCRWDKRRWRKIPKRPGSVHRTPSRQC

[17] = Toxicity in dog assessed as salivation at 3 mg/kg, po using spray-dried dispersion formulation; type: organism-based, Canis lupus familiaris; details: in vivo
[18] = Toxicity in male Beagle dog assessed as decrease in RR interval at 3 mg/kg, po administered as single dose observed upto 9 hrs post last dose by telemetry; type: organism-based, Canis lupus familiaris; details: in vivo; in short: as §3
[19] = Ratio of AUC monkey brain to fAUC in monkey plasma; type: ADME, cell-free, Macaca mulatta; details: rhesus monkey, in vivo
[20] = fAUC (0 to 24 hrs) in dog at 15 mg/kg, po using spray-dried dispersion formulation; type: ADME, organism-based, Canis lupus familiaris; details: in vivo
[21] = Unbound brain concentration in CD-1 mouse at 10 mg/kg, sc measured after 2 hrs by LC-MS/MS analysis; type: ADME, organism-based; details: in vivo
[22] = fCmax in dog at 3 mg/kg, po using spray-dried dispersion formulation; type: ADME, organism-based, Canis lupus familiaris; details: in vivo
[23] = Unbound plasma concentration in […] in Sprague-Dawley rat model at 0.32 mg/kg, sc measured after 1.67 hrs; type: ADME, organism-based; details: in vivo
In short: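 Randomly selected animals (N=2/dose) at the end of the rat PPI study, T = 1.67 h. Dosed subcutaneously as a suspension in 0.5% methylcellulose in water. Plasma and brain concentrations were averaged.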

[24] = Toxicity in male Beagle dog assessed as increase in maximum systolic left ventricular pressure at 1 mg/kg, po observed upto 9 hrs post last dose by telemetry; type: organism-based, Canis lupus familiaris; details: in vivo; in short: as §3
[25] = Positive allosteric modulation of muscarinic M2/M3 receptor in Hartley guinea pig ileum assessed as increase in donepezil-induced stimulation of contraction in presence of mAChR antagonist atropine; type: tissue-based, Cavia porcellus
In short: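 PAM mode used guinea pig ileum in a tissue bath. Contraction concentration–response curves were run in the presence of an EC20 of donepezil, with or without atropine.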

[26] = Half life in dog at 0.5 mg/kg, po or 0.1 mg/kg, iv; type: ADME, organism-based, Canis lupus familiaris; details: in vivo
[27] = molecular target: T1, Muscarinic acetylcholine receptor M3; assay: Positive allosteric modulation of human recombinant muscarinic M3 receptor stably expressed in CHO cells assessed as increase in Ach-induced accumulation of intracellular calcium level upto 10 uM incubated for 10 mins followed by addition of Ach at EC20 concentration by Fluo-8AM dye based FLIPR TETRA method
[28] = Toxicity in male Beagle dog assessed as effect on cardiac contractility at 3 mg/kg, po administered as single dose observed upto 9 hrs post last dose by telemetry; type: organism-based, Canis lupus familiaris; details: in vivo; in short: as §3

T1 sequence (P20309 whole entry): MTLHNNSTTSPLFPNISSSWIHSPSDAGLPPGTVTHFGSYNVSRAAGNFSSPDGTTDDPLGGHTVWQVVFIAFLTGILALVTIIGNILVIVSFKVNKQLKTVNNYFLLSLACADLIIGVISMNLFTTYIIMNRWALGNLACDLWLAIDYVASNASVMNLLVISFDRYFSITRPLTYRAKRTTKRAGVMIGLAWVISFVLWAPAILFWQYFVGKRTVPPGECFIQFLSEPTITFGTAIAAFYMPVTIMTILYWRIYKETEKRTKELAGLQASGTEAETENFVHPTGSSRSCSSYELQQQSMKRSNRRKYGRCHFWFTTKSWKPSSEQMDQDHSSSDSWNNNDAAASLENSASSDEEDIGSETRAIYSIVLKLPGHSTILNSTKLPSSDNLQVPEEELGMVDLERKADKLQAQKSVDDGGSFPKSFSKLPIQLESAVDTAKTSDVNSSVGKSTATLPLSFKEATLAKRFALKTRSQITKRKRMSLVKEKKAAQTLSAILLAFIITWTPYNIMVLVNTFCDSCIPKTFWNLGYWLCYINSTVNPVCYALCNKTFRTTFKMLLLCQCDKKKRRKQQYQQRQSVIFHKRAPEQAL
Chain of Dual 3',5'-cyclic-AMP and -GMP phosphodiesterase 11A (Q9HCR9 whole entry): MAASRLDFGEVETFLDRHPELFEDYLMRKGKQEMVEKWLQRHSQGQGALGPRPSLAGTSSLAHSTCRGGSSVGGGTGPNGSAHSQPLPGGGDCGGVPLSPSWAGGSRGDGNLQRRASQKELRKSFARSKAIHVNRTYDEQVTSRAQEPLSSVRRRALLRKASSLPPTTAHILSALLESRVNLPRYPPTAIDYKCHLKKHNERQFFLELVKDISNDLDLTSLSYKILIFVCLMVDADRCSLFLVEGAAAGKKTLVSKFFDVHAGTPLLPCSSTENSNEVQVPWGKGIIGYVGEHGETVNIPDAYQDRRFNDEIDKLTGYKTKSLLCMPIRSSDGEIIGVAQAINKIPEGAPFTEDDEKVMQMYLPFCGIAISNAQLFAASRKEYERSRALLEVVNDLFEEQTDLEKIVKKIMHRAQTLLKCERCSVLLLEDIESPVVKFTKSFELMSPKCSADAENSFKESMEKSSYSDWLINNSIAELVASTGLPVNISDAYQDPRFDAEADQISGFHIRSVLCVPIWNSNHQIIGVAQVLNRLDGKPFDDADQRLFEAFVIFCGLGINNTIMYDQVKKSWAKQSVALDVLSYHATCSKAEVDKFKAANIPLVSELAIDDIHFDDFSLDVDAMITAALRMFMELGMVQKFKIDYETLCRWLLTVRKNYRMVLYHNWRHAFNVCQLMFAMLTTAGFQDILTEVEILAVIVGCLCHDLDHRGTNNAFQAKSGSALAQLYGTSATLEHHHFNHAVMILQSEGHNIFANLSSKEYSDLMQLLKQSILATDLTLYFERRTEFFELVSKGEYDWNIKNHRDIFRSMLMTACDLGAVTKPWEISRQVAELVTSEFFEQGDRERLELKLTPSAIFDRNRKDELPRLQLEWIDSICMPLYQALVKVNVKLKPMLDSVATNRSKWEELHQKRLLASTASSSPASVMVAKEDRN

Cc1cnc(C(=O)N[C@H]2CCOC[C@@H]2O)cc1Cc1ccc(-c2cscn2)cc1
EC50 [1]: 351 nM | IC50 [2]: 4940 nM | Fu [3]: 2.9% | fAUC [4]: 1.856 µM·h | bioavailability [5]: 112% | Cp(f) [6]: 19.6 nM | Activity (Rattus norvegicus): Active | Drug uptake(free) [7]: 0.31 nM | Activity [8]: Toxic | fAUC [9]: 5.242 µM·h | Papp [10]: 22 ×10⁻⁶ cm/s | fAUC [11]: 13.211 µM·h | Drug uptake(free) [12]: 6.7 nM | Cp(f) [13]: 3.7 nM | Activity [14]: Not Active | Kp uu at 1 h [15]: 0.34 | Ka [16]: 2 µM | Activity [17]: Toxic | Activity [18]: Toxic | Ratio AUC [19]: 0.41 | fAUC [20]: 7.765 µM·h | Drug uptake(free) [21]: 195 nM | fCmax [22]: 568 nM | Cp(f) [23]: 11.9 nM | Activity [24]: 8 mmHg | Activity [25]: Not Active | half-life [26]: 5.17 h | Activity [27]: Not Active | Activity [28]: Toxic
